Data as given in ChEMBL document CHEMBL4373697, “Cyclization of RGD Peptides by Suzuki-Miyaura Cross-Coupling” (J Med Chem, 2019).

How the values were obtained:
Integrin alpha-5/beta-1 = Integrin alpha-5/beta-1 (Homo sapiens, UniProt P05556+P08648); experiment: Inhibition of human fibronectin binding to human integrin alpha5beta1 incubated for 1 hr by ELISA; assay type: protein-complex assay
Integrin alpha-V/beta-3 [1] = molecular target: T1, Integrin alpha-V/beta-3 (Homo sapiens, UniProt P05106+P06756); experiment: Binding affinity to integrin alphavbeta3 receptor in human WM115 cells assessed as inhibition of cell adhesion to vitronectin after 0.5 hr by fluorescence assay; assay type: cell-based
Integrin alpha-V/beta-3 [2] = molecular target: T1, Integrin alpha-V/beta-3; experiment: Inhibition of human vitronectin binding to human integrin alphavbeta3 receptor after 1 hr by ELISA; assay type: protein-complex assay
[3] = molecular target: Integrin alpha-IIb/beta-3 (Homo sapiens, UniProt P05106+P08514); experiment: Inhibition of human fibronectin binding to human Integrin alpha2b beta3 receptor incubated for 1 hr by ELISA; assay type: protein-complex assay
[4] = Half-life in human plasma at 500 uM incubated for 24 hrs and measured up to 24 hrs by LC-MS analysis; assay type: ADME, cell-free
Method in brief: (§1)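 Compound from DMSO stock (final DMSO ≤1%) in human citrate plasma, pH 7.5, incubated at 37 °C, 400 rpm, for 24 h. Aliquots were taken at 0, 1, 3, 6, 8 and 24 h and quenched with cold acetonitrile containing warfarin (50 µM final) as internal standard, then centrifuged. Supernatant was run by LC-MS; UV peak area was compared with the internal standard.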

[5] = Half-life in human plasma at 250 uM incubated for 24 hrs and measured up to 24 hrs by LC-MS analysis; assay type: ADME, cell-free; method in brief: as §1

Integrin alpha-5/beta-1, sequence (P05556 21-798 limits assumed): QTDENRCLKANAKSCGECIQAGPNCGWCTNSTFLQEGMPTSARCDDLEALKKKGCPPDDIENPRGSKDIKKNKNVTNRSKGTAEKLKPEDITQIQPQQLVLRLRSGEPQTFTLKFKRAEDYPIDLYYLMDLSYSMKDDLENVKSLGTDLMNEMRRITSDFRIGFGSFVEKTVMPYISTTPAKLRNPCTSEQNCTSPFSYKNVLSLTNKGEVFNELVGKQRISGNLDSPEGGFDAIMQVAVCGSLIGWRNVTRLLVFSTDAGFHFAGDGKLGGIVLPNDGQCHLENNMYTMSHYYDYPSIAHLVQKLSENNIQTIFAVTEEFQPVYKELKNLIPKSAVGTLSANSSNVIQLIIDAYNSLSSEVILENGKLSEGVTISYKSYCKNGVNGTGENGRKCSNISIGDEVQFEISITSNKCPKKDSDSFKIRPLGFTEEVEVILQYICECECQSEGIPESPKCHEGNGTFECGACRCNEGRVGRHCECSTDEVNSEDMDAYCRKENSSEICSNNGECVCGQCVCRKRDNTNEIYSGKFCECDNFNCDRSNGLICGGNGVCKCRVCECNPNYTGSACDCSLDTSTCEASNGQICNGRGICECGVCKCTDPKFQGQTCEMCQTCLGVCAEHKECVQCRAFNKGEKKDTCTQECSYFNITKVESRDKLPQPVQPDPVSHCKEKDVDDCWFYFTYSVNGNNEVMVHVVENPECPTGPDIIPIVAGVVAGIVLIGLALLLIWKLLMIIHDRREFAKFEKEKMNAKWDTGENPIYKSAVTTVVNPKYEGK
Integrin alpha-5/beta-1, sequence (P08648 42-894 limits assumed): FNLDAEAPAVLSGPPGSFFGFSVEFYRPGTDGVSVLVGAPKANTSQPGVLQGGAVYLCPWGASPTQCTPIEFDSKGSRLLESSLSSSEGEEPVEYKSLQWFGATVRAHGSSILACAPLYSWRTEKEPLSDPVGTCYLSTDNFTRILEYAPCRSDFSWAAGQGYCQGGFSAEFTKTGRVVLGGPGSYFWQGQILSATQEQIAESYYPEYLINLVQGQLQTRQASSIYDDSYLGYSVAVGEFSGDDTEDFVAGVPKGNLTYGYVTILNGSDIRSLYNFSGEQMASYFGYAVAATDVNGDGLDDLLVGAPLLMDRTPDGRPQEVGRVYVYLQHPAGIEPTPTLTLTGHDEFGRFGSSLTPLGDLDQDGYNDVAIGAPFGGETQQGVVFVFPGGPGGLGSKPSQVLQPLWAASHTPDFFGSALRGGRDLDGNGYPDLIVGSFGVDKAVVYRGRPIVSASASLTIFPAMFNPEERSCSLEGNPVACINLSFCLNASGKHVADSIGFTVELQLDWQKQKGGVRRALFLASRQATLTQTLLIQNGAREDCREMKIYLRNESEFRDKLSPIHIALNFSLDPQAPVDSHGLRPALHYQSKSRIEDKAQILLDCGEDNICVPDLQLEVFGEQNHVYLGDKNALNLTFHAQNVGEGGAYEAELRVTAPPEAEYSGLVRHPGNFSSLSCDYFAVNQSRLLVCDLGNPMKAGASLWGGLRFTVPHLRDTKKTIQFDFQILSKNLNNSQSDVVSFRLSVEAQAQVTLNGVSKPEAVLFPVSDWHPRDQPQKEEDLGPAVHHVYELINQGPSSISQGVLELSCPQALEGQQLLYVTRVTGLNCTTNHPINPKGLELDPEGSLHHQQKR
Integrin alpha-5/beta-1, sequence (P08648 895-1049 limits assumed): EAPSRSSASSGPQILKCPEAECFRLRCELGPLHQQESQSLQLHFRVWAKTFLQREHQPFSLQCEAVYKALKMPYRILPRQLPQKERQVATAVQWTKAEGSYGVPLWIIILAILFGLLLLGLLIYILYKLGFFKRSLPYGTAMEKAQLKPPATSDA
T1 sequence (P05106 27-788 limits assumed): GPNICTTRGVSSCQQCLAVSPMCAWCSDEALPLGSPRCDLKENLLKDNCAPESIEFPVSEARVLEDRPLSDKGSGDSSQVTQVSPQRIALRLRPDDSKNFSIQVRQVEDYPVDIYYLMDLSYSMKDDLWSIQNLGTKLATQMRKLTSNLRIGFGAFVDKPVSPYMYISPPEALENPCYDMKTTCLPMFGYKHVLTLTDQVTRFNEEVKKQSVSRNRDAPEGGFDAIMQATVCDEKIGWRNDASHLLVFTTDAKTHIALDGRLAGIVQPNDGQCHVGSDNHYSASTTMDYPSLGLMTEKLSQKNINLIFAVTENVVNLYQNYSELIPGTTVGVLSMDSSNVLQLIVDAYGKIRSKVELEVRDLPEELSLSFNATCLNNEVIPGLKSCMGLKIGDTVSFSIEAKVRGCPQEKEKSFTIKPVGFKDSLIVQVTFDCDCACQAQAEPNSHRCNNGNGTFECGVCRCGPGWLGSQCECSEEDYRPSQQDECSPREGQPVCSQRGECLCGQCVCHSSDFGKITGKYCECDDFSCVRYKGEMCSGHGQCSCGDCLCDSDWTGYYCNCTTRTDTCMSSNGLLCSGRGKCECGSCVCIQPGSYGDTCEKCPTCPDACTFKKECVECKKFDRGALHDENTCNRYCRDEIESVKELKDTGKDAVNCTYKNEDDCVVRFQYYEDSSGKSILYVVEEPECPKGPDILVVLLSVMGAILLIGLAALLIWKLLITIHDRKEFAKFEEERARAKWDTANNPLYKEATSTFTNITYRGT
T1 sequence (P06756 31-889 limits assumed): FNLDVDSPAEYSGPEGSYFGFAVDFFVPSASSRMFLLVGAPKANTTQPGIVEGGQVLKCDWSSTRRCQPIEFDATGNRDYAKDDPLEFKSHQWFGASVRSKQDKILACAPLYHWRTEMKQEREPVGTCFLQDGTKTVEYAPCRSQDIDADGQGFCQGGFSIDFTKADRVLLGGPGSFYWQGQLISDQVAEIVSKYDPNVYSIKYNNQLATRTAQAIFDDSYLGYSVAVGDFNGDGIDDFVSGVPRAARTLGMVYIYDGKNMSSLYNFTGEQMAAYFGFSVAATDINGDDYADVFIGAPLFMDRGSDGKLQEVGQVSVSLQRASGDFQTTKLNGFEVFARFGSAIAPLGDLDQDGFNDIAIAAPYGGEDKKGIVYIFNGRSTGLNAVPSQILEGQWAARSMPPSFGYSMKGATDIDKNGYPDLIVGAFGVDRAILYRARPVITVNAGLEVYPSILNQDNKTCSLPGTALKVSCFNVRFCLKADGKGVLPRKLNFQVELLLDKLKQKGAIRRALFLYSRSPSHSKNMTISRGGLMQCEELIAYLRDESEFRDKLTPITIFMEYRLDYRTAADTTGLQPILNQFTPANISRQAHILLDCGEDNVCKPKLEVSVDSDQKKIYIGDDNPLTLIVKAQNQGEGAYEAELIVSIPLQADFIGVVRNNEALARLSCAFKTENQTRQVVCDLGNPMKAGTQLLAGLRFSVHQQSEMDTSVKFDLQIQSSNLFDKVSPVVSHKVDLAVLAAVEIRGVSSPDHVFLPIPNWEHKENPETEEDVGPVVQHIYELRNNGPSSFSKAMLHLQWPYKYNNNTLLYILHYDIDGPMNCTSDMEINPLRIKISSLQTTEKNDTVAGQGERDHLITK
T1 sequence (P06756 891-1048 limits assumed): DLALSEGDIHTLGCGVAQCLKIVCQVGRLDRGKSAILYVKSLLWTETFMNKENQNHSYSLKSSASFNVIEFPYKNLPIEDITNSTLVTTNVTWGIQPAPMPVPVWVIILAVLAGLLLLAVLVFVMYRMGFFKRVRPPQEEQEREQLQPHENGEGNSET
Integrin alpha-IIb/beta-3, sequence (P05106 27-788 limits assumed): as the sequence (P05106 27-788 limits assumed) above
Integrin alpha-IIb/beta-3, sequence (P08514 32-887 limits assumed): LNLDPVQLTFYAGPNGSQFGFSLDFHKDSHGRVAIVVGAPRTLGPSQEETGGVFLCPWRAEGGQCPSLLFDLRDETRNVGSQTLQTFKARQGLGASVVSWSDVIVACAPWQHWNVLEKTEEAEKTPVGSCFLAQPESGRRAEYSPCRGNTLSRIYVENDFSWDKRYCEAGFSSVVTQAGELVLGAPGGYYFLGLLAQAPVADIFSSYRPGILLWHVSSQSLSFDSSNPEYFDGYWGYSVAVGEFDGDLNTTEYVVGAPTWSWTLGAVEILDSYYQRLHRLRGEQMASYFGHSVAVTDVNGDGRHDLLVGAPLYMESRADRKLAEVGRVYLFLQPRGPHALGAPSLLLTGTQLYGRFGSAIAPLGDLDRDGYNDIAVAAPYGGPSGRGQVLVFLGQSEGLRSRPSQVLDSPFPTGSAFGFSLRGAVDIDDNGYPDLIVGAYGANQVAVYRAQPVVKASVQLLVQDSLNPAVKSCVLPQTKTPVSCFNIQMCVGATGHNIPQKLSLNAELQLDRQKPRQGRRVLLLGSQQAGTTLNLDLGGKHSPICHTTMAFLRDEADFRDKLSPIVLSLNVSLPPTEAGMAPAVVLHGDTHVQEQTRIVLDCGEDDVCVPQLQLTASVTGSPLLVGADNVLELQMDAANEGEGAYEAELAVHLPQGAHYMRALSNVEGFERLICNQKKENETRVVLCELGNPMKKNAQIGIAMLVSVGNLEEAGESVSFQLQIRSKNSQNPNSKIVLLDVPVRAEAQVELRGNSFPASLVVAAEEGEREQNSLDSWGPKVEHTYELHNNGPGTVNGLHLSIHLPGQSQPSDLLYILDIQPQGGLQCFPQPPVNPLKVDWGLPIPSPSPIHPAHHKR
Integrin alpha-IIb/beta-3, sequence (P08514 891-1039 limits assumed): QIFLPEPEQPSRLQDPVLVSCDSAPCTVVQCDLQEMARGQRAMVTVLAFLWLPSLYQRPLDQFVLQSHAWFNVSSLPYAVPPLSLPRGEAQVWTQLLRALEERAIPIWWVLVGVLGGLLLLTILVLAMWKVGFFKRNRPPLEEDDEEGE

| Structure (SMILES) | IC50 (Integrin alpha-5/beta-1) [µM] | IC50 (Integrin alpha-V/beta-3 [1]) [µM] | IC50 (Integrin alpha-V/beta-3 [2]) [µM] | IC50 [3] [µM] | half-life at 500 µM [4] [min] | half-life at 250 µM [5] [min] |
| --- | --- | --- | --- | --- | --- | --- |
| N=C(N)NCCC[C@@H]1NC(=O)c2cccc(c2)-c2cccc3c(c[nH]c23)C[C@@H](C(N)=O)NC(=O)[C@H](CC(=O)O)NC(=O)CNC1=O | 8.03 | > 500 | 0.019 |  |  |  |
| CN1C(=O)[C@H](Cc2ccccc2)NC(=O)[C@H](CC(=O)O)NC(=O)CNC(=O)[C@H](CCCNC(=N)N)NC(=O)CCCc2cccc3c(c[nH]c23)C[C@@H]1C(N)=O | 0.154 | > 500 | 0.034 |  |  |  |
| CN1C(=O)[C@@H](Cc2ccccc2)NC(=O)[C@H](CC(=O)O)NC(=O)CNC(=O)[C@H](CCCNC(=N)N)NC(=O)c2ccc(cc2)-c2cccc3c(c[nH]c23)C[C@H]1C(N)=O | 2.16 | > 500 | 0.0952 |  |  |  |
| N=C(N)NCCC[C@@H]1NC(=O)c2ccc(cc2)-c2cccc3c(c[nH]c23)C[C@@H](C(N)=O)NC(=O)[C@@H](Cc2ccccc2)NC(=O)[C@H](CC(=O)O)NC(=O)CNC1=O | 5.67 | > 500 | 0.579 |  |  |  |
| CN1C(=O)[C@H](Cc2ccccc2)NC(=O)[C@H](CC(=O)O)NC(=O)CNC(=O)[C@H](CCCNC(=N)N)NC(=O)c2cccc(c2)-c2cccc3c(c[nH]c23)C[C@@H]1C(N)=O | 0.547 | 9.4 | 0.0054 to 0.0139 | 5.8 | > 1440 |  |
| CN1C(=O)[C@H](Cc2ccccc2)NC(=O)[C@H](CC(=O)O)NC(=O)CNC(=O)[C@H](CCCNC(=N)N)NC(=O)CCCCCc2cccc3c(c[nH]c23)C[C@@H]1C(N)=O | 0.419 | > 500 | 0.0389 |  |  |  |
| N=C(N)NCCC[C@@H]1NC(=O)c2ccc(cc2)-c2cccc3c(c[nH]c23)C[C@H](C(N)=O)NC(=O)[C@H](CC(=O)O)NC(=O)CNC1=O | 5.94 | > 500 | 0.0413 | > 10 |  |  |
| N=C(N)NCCC[C@@H]1NC(=O)c2cccc(c2)-c2cccc3c(c[nH]c23)C[C@@H](C(N)=O)NC(=O)[C@@H](Cc2ccccc2)NC(=O)[C@H](CC(=O)O)NC(=O)CNC1=O | 0.983 | > 500 | 0.065 |  |  |  |
| N=C(N)NCCC[C@@H]1NC(=O)c2ccc(cc2)-c2cccc3c(c[nH]c23)C[C@H](C(N)=O)NC(=O)[C@H](Cc2ccccc2)NC(=O)[C@H](CC(=O)O)NC(=O)CNC1=O | 9.29 | 51 | 0.0177 | > 10 |  |  |
| N=C(N)NCCC[C@@H]1NC(=O)c2ccc(cc2)-c2ccc3c(c[nH]c3c2)C[C@H](C(N)=O)NC(=O)[C@H](Cc2ccccc2)NC(=O)[C@H](CC(=O)O)NC(=O)CNC1=O | > 10 | 310 | 0.0592 |  |  |  |
| CN1C(=O)[C@H](Cc2ccccc2)NC(=O)[C@H](CC(=O)O)NC(=O)CNC(=O)[C@H](CCCNC(=N)N)NC(=O)c2ccc(cc2)-c2cccc3c(c[nH]c23)C[C@@H]1C(N)=O | 0.835 | 11.1 | 0.023 | > 10 |  |  |

The remaining lines, values ahead:

| IC50 (Integrin alpha-5/beta-1) [µM] | IC50 (Integrin alpha-V/beta-3 [1]) [µM] | IC50 (Integrin alpha-V/beta-3 [2]) [µM] | IC50 [3] [µM] | half-life at 500 µM [4] [min] | half-life at 250 µM [5] [min] | Structure (SMILES) |
| --- | --- | --- | --- | --- | --- | --- |
| > 10 | > 500 | 0.537 |  |  |  | CN1C(=O)[C@H](CC(=O)O)NC(=O)CNC(=O)[C@H](CCCNC(=N)N)NC(=O)c2ccc(cc2)-c2cccc3c(c[nH]c23)C[C@@H]1C(N)=O |
| 0.00192 | 158 | 0.0646 |  |  |  | CN1C(=O)[C@H](Cc2ccccc2)NC(=O)[C@H](CC(=O)O)NC(=O)CNC(=O)[C@H](CCCNC(=N)N)NC(=O)c2ccccc2-c2cccc3c(c[nH]c23)C[C@@H]1C(N)=O |
| 0.563 | > 500 | 0.0362 |  |  |  | CN1C(=O)[C@H](Cc2ccccc2)NC(=O)[C@H](CC(=O)O)NC(=O)CNC(=O)[C@H](CCCNC(=N)N)NC(=O)CCCCc2cccc3c(c[nH]c23)C[C@@H]1C(N)=O |
| > 10 | > 500 | 0.239 |  |  |  | CN1C(=O)[C@H](CC(=O)O)NC(=O)CNC(=O)[C@H](CCCNC(=N)N)NC(=O)c2ccc(cc2)-c2cccc3c(c[nH]c23)C[C@H]1C(N)=O |
| 3.66 | > 500 | 0.491 |  |  |  | N=C(N)NCCC[C@@H]1NC(=O)c2ccc(cc2)-c2cccc3c(c[nH]c23)C[C@@H](C(N)=O)NC(=O)[C@H](CC(=O)O)NC(=O)CNC1=O |
|  |  |  |  |  | 30 | CCN(CC)CCOC(=O)c1ccc(N)cc1 [PROCAINE] |
| 0.325 | 250 | 0.0128 | 5.03 |  |  | CN1C(=O)[C@H](Cc2ccccc2)NC(=O)[C@H](CC(=O)O)NC(=O)CNC(=O)[C@H](CCCNC(=N)N)NC(=O)CCc2cccc3c(c[nH]c23)C[C@@H]1C(N)=O |
| 2.72 | 244 | 0.0149 | > 10 |  |  | CN1C(=O)[C@H](Cc2ccccc2)NC(=O)[C@H](CC(=O)O)NC(=O)CNC(=O)[C@H](CCCNC(=N)N)NC(=O)c2ccc(cc2)-c2ccc3c(c[nH]c3c2)C[C@@H]1C(N)=O |
